Reference: ChEMBL document CHEMBL3098010, “Synthesis and biological evaluation of 3-hydroxymethyl-5-(1H-1,2,3-triazol) isoxazolidines” (Bioorg Med Chem, 2013)
Active and inactive are the calls of the source. The rule behind the calls is not given here.

Tests used:
8305C [1] = assay: Induction of apoptosis in human 8305C cells assessed as caspase-3 positive cells at 5 uM after 24 hrs by immunohistochemical analysis; type: functional, cell-based
Procedure, shortened: (§1)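 Cells on chamber slides are treated 24 h with 5 µM compound, then fixed in 4% paraformaldehyde for 20 min. Unspecific sites are blocked with 1% NGS for 1 h, then cells are incubated overnight at 37 °C with mouse anti-caspase-3 (1:200) and a TRITC anti-mouse secondary. Caspase-3-positive cells are counted by fluorescence microscopy in four fields per coverslip across four experiments.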

FTC-133 [2] = assay: Induction of apoptosis in human FTC-133 cells assessed as caspase-3 positive cells at 5 uM after 24 hrs by immunohistochemical analysis; type: functional, cell-based; procedure, shortened: as §1
FTC-133 [3] = assay: Cytotoxicity against human FTC-133 cells after 24 hrs by MTT assay; type: functional, cell-based; details: FTC-133, 24 h
Procedure, shortened: (§2)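 FTC-133 (DMEM, 2 mM GlutaMAX, 10% FBS) and 8305C (MEM, 2 mM GlutaMAX, 10% FBS, 1% non-essential amino acids) cells are exposed to compound at 0.5–20 µM for 24 h at 37 °C, 5% CO2. MTT is added (20 µL of 0.5% in PBS, pH 7.4) for 1 h, then dissolved in DMSO and read at 570 nm. IC50 is taken graphically from dose–effect curves. Mean of four independent experiments in triplicate.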

8305C [4] = assay: Cytotoxicity against human 8305C cells after 24 hrs by MTT assay; type: functional, cell-based; procedure, shortened: as §2
8305C [5] = assay: Induction of apoptosis in human 8305C cells assessed as DNA fragmentation at 5 uM after 24 hrs by TUNEL assay (reference value: 2 +/- 1%); type: functional
FTC-133 [6] = assay: Induction of apoptosis in human FTC-133 cells assessed as DNA fragmentation at 5 uM after 24 hrs by TUNEL assay (reference value: 3 +/- 1%); type: functional

| Compound | Activity (8305C [1]) | Activity (FTC-133 [2]) | IC50 (FTC-133 [3]) [µM] | IC50 (8305C [4]) [µM] | Activity (8305C [5]) [%] | Activity (FTC-133 [6]) [%] |
| --- | --- | --- | --- | --- | --- | --- |
| CN1O[C@H](n2cc(-c3ccc(F)cc3)nn2)C[C@@H]1CO (relative stereo) | Active | Active | 5.85 | 6.85 | – | – |
| CCCCCc1ccc(-c2cn([C@@H]3C[C@H](CO)N(C)O3)nn2)cc1 (relative stereo) | Active | Active | 4.49 | 6.24 | – | – |
| CN1O[C@@H](n2ccnn2)C[C@@H]1CO (relative stereo) | Active | Active | 6.53 | 7.96 | – | – |
| CCCCCc1ccc(-c2cn([C@H]3C[C@H](CO)N(C)O3)nn2)cc1 (relative stereo) | Active | Active | 3.95 | 5.96 | – | – |
| CN1O[C@@H](n2cc(-c3ccc(F)cc3)nn2)C[C@@H]1CO | Active | Active | 6.07 | 6.76 | – | – |
| COc1ccc(-c2cn([C@@H]3C[C@H](CO)N(C)O3)nn2)cc1 (relative stereo) | Active | Active | 6.48 | 7.18 | – | – |
| CCCc1cn([C@H]2C[C@H](CO)N(C)O2)nn1 (relative stereo) | Active | Active | 3.87 | 5.82 | 90 | 95 |
| CN1O[C@@H](n2cc(-c3ccccc3)nn2)C[C@@H]1CO (relative stereo) | Active | Active | 6.03 | 7.14 | – | – |
| COc1ccc(-c2cn([C@H]3C[C@H](CO)N(C)O3)nn2)cc1 (relative stereo) | Active | Active | 7 | 8.01 | – | – |
| CN1O[C@H](n2ccnn2)C[C@@H]1CO (relative stereo) | Active | Active | 6.3 | 8.13 | – | – |
| CN1O[C@H](n2cc(-c3ccccc3)nn2)C[C@@H]1CO (relative stereo) | Active | Active | 6.33 | 8.76 | – | – |
| CCCc1cn([C@@H]2C[C@H](CO)N(C)O2)nn1 (relative stereo) | Active | Active | 4.71 | 6.87 | – | – |
| Nc1ccn([C@@H]2O[C@H](CO)[C@@H](O)C2(F)F)c(=O)n1 [GEMCITABINE] | Active | Active | 3.36 | 4.53 | – | – |
